The values that follow come from ChEMBL document CHEMBL1146292, “Dual serotonin transporter/histamine H3 ligands: Optimization of the H3 pharmacophore” (Bioorg Med Chem Lett, 2007).

The target in series [1] is Sodium-dependent serotonin transporter (Homo sapiens, UniProt P31645). The series can be described thus: Binding affinity to human SERT.
For series [2], the target named is Sodium-dependent serotonin transporter (Rattus norvegicus, UniProt P31652). The series can be described thus: Binding affinity to rat SERT. In outline: (§1)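 Means of at least three independent experiments, each run in triplicate; standard error of the mean reported.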
The target in a further series is Histamine H3 receptor (Homo sapiens, UniProt Q9Y5N1). The series can be described thus: Binding affinity to human histamine H3 receptor. Put shortly:
as §1

A short description of series [3]: Drug level in mouse brain at 10 mg/kg, ip after 24 hrs. Format: ADME, organism-based. Also noted: dose 10 mg/kg, route intraperitoneal. The note with it: read-out: Drug uptake. In outline: (§2)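 Mice given a single 10 mg/kg intraperitoneal dose. Brain drug concentration measured at 1 h and at 24 h post-dose, n = 3.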
A short description of series [4]: Drug level in mouse brain at 10 mg/kg, ip after 1 hr. In kind it is ADME, organism-based. Also noted: dose 10 mg/kg, route intraperitoneal. As to conditions: read-out: Drug uptake. Put shortly:
as §2

For a further series, the system named is Mus musculus. The series can be described thus: Effect on 5-HTP-induced head twitch in mouse at 10 mg/kg, ip after 1 hr relative to control. Format: functional. The note with it: route intraperitoneal. Put shortly: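 5-HTP-induced head-twitch model in mice. Test agent given at 10 mg/kg intraperitoneally, n = 4 per compound. Head twitches scored at 1 h and 24 h post-dose and expressed as percent of the control response.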

Sodium-dependent serotonin transporter (Rattus norvegicus, UniProt P31652), sequence (P31652 whole entry): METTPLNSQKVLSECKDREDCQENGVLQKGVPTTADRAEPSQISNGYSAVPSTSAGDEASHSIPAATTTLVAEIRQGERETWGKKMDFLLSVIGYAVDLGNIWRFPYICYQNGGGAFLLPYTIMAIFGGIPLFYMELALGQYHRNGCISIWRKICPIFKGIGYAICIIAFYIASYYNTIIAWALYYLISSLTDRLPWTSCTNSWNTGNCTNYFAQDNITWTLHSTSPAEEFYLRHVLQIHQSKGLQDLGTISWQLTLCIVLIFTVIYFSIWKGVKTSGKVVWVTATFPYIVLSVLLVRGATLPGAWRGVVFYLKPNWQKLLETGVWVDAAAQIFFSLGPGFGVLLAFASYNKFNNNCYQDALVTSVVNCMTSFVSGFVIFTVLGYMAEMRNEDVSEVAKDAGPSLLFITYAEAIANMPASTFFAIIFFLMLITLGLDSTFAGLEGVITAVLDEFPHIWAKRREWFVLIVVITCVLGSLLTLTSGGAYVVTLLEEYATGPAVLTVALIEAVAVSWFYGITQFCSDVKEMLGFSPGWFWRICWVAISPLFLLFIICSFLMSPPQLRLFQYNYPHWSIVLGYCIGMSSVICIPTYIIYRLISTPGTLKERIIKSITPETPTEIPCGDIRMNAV
Histamine H3 receptor, sequence (Q9Y5N1 whole entry): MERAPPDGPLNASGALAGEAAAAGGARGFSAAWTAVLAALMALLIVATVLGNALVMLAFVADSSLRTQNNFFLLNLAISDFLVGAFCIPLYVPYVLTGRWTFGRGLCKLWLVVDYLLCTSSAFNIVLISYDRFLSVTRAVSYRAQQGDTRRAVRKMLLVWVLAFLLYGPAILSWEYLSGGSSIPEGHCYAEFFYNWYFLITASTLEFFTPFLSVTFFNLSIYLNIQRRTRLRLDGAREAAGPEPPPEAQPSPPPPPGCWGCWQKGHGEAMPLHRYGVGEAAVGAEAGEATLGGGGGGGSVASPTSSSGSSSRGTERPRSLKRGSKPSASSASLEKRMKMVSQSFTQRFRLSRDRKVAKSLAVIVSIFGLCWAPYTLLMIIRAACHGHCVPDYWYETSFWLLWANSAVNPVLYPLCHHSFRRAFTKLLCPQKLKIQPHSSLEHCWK
Sodium-dependent serotonin transporter (Homo sapiens, UniProt P31645), sequence (P31645 whole entry): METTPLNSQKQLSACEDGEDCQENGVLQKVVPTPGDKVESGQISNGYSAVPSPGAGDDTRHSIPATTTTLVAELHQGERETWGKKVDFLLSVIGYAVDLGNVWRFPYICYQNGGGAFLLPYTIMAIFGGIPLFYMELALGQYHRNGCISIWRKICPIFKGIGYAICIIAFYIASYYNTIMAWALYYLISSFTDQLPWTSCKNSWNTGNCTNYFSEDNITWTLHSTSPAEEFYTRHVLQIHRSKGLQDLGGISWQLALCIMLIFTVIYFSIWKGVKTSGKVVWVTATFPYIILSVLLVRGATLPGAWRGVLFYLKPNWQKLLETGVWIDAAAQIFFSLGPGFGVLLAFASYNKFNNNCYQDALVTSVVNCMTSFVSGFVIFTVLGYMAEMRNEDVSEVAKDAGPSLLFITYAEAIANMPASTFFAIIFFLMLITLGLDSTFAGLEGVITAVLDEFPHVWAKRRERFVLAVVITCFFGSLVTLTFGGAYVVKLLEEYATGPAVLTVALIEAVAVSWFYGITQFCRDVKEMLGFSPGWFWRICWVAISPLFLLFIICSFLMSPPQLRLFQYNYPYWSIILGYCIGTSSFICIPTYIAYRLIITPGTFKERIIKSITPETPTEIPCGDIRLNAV

One may read the Ki as the dissociation constant of the complex between target and ligand, obtained from inhibition or displacement. For the molecule `COc1ccc(C2CN(C)Cc3cc(OCCCN4CCC(CO)CC4)ccc32)cc1` (centres undefined), the inhibition constant (Ki) was found to be 3.2 nM in series [1], 2 nM in series [2] and 9.5 nM at Histamine H3 receptor.

Consider `COc1ccc(C2CN(C)Cc3cc(OCCCN4CCCC(F)(F)C4)ccc32)cc1` (centres undefined), for which the Ki in series [1] was 8.2 nM; in series [2] it was 10 nM.

As to `COc1ccc(C2CN(C)Cc3cc(OCCCNC4CC4)ccc32)cc1` (centres undefined), the Ki was found to be 19.3 nM in series [1], 3 nM in series [2] and 38 nM on Histamine H3 receptor.

As for `COc1ccc(C2CN(C)Cc3cc(OCCCN4CC(F)(F)C4)ccc32)cc1` (centres undefined), the Ki stood at 2.9 nM in series [1] and 69 nM on Histamine H3 receptor.

As for `COc1ccc(C2CN(C)Cc3cc(OCCCN4CCC(C(F)(F)F)CC4)ccc32)cc1` (centres undefined), the results for the Ki (in series [1]; in series [2]; at Histamine H3 receptor) were 14 nM, 19 nM and 40 nM, respectively.

On to `COc1ccc(C2CN(C)Cc3cc(OCCCN4CCN(C(=O)C(C)C)CC4)ccc32)cc1` (centres undefined), for which the values for the inhibitory constant (Ki) (in series [1]; in series [2]; on Histamine H3 receptor) were 15 nM, 15 nM and 509 nM, respectively.

`COc1ccc(C2CN(C)Cc3cc(OCCCN4CCN(C(=O)c5ccncc5)CC4)ccc32)cc1` (centres undefined): the Ki came to 19 nM in series [1], 21 nM in series [2] and 2840 nM at Histamine H3 receptor.

As to `COc1ccc(C2CN(C)Cc3cc(OCCCN4CCC(F)(F)C4)ccc32)cc1` (centres undefined), the results for the Ki (in series [1]; in series [2]; on Histamine H3 receptor) were 7.3 nM, 8 nM and 9.5 nM, respectively.

Regarding `COc1ccc(C2CN(C)Cc3cc(OCCCN4CCC(C#N)CC4)ccc32)cc1` (centres undefined), the Ki in series [1] came to 5.3 nM; in series [2], 5.3 nM; at Histamine H3 receptor, 7.4 nM.

Consider `COc1ccc(C2CN(C)Cc3cc(OCCCN4CCN(C(=O)c5cccn5C)CC4)ccc32)cc1` (centres undefined), for which the Ki in series [1] was 8.8 nM; in series [2] it was 8.4 nM; on Histamine H3 receptor, 2610 nM.

On to `COc1ccc(C2CN(C)Cc3cc(OCCCN4CCN(C(C)=O)CC4)ccc32)cc1` (centres undefined), for which the Ki in series [1] amounted to 42 nM; in series [2], 15 nM; at Histamine H3 receptor, 267 nM.

For the molecule `COc1ccc(C2CN(C)Cc3cc(OCCCN4CCC4)ccc32)cc1` (centres undefined), the Ki in series [1] was 4.8 nM; in series [2], 1 nM.

With `COc1ccc(C2CN(C)Cc3cc(OCCCN4CCN(c5ccccc5O)CC4)ccc32)cc1` (centres undefined), the Ki stood at 7.2 nM in series [1], 5.7 nM in series [2] and 1110 nM at Histamine H3 receptor.

For the molecule `COc1ccc(C2CN(C)Cc3cc(OCCCN4CCN(c5ccc(C#N)cc5)CC4)ccc32)cc1` (centres undefined), the Ki in series [1] amounted to 8 nM; in series [2] it was 3.3 nM; on Histamine H3 receptor, 144 nM.

For `COc1ccc(C2CN(C)Cc3cc(OCCCN4CCN(c5ccncc5)CC4)ccc32)cc1` (centres undefined), the Ki is 4 nM in series [1], 5.3 nM in series [2] and 3.3 nM on Histamine H3 receptor.

Take `CCN(CC)CCCOc1ccc2c(c1)CN(C)CC2c1ccc(OC)cc1` (centres undefined): the Ki came to 2.2 nM in series [2] and 1.7 nM at Histamine H3 receptor.

Take `COc1ccc(C2CN(C)Cc3cc(OCCCN4CCC(F)CC4)ccc32)cc1` (centres undefined): the concentration at 24 h in series [3] amounted to 2.5 µM. In addition, the concentration at 1 h in series [4] stood at 6.1 µM. This molecule also showed an Activity with Mus musculus above 500%. Moreover, the inhibition constant (Ki) is 2.9 nM in series [1] and 1.6 nM in series [2].

In the case of `COc1ccc(C2CN(C)Cc3cc(OCCCN4CCC(F)(F)CC4)ccc32)cc1` (centres undefined), the Ki in series [1] is 6.5 nM; in series [2], 5.7 nM; on Histamine H3 receptor, 8.7 nM.

In the case of `COc1ccc(C2CN(C)Cc3cc(OCCCN(C4CC4)C4CC4)ccc32)cc1` (centres undefined), the Ki in series [1] was 9.7 nM; in series [2], 7.6 nM; at Histamine H3 receptor, 7.4 nM.

For the molecule `COc1ccc(C2CN(C)Cc3cc(OCCCN4CCC(O)CC4)ccc32)cc1` (centres undefined), the Ki in series [1] stood at 3.8 nM; in series [2] it was 1.2 nM; on Histamine H3 receptor, 11 nM.

With `CCNCCCOc1ccc2c(c1)CN(C)CC2c1ccc(OC)cc1` (centres undefined), the Ki in series [1] stood at 3.4 nM; in series [2] it was 0.73 nM; on Histamine H3 receptor it was 47 nM.

For `COc1ccc(C2CN(C)Cc3cc(OCCCN4CCS(=O)(=O)CC4)ccc32)cc1` (centres undefined), the results for the Ki (in series [1]; in series [2]; on Histamine H3 receptor) were 12 nM, 6.3 nM and 106 nM, respectively.

Consider `COc1ccc(C2CN(C)Cc3cc(OCCCN4CCN(c5ccc(C(F)(F)F)cc5)CC4)ccc32)cc1` (centres undefined), for which the Ki amounted to 33 nM in series [1], 25 nM in series [2] and 1440 nM at Histamine H3 receptor.

Take `COc1ccc(C2CN(C)Cc3cc(OCCCN4CCN(C(C)C)CC4)ccc32)cc1` (centres undefined): the inhibition constant (Ki) in series [1] was determined as 1.8 nM; in series [2] it was 1.3 nM; on Histamine H3 receptor it was 9.7 nM.

For the molecule `CCN1CCN(CCCOc2ccc3c(c2)CN(C)CC3c2ccc(OC)cc2)CC1` (centres undefined), the values for the Ki (in series [2]; at Histamine H3 receptor) were 1.5 nM and 12 nM, respectively.

Consider `COc1ccc(C2CN(C)Cc3cc(OCCCN4CCN(c5nccs5)CC4)ccc32)cc1` (centres undefined), for which the inhibitory constant (Ki) in series [1] is 5.3 nM; in series [2], 2.7 nM; on Histamine H3 receptor it was 268 nM.

With `COc1ccc(C2CN(C)Cc3cc(OCCCN4CCOCC4)ccc32)cc1` (centres undefined), the concentration at 24 h in series [3] was below 1 µM. Besides, in series [4], the concentration at 1 h amounted to 12.5 µM. In the series on Mus musculus, this molecule had an Activity above 500%. For the same molecule, the Ki in series [1] was found to be 6.5 nM; in series [2] it was 4.8 nM; on Histamine H3 receptor, 3.8 nM.

On to `COc1ccc(C2CN(C)Cc3cc(OCCCN4CCN(C5CC5)CC4)ccc32)cc1` (centres undefined), for which the inhibition constant (Ki) in series [1] was determined as 18 nM; in series [2], 10 nM; at Histamine H3 receptor, 30 nM.
